Consider six compounds from ChEMBL document CHEMBL1142382, “Synthesis and biological activity of a 3,4,5-trimethoxybenzoyl ester analogue of epicatechin-3-gallate” (J Med Chem, 2008).

A short description of data set [1]: Antioxidant activity assessed as ABTS radical scavenging activity. It is filed as functional. In a few lines: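 ABTS radical cation generated from ABTS (150 μM) with H2O2 (75 μM) and HRP (0.25 μM) in citrate-phosphate pH 4.5, diluted in 5 mM PBS pH 7.4 to A734 0.70, pre-warmed 30 °C. Compounds in PBS (50 μM stock) at four concentrations within the Trolox dose-response range, triplicates; A734 read 1 min after mixing; TEAC derived from Trolox curve.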

A short description of data set [2]: Prooxidant activity assessed as enhancement of NADPH oxidation at 50 uM. It is filed as functional. In a few lines: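 Rate of NADPH (0.1 mM) oxidation measured with 50 μM catechin in sodium-phosphate buffer, pH 7.4, 37 °C. Read-out is the fall in NADPH absorbance at 340 nm. Runs were done with and without bovine liver SOD at 10 μg/mL.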
In data set [3] the test system is Caco-2. Put plainly: Growth inhibition of human Caco-2 cells at 25 uM after 6 days. It is filed as functional, cell-based. In a few lines: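 Caco-2 cells treated 6 days with 25 μM compound; MTT viability expressed as percent of untreated control (100%); mean of three independent experiments ± SD.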
Data set [4] can be described thus: Stability in human HT29 cells assessed as half life. In kind it is ADME, cell-based. As to conditions: HT-29 cells.
The target of data set [5] is T1, Dihydrofolate reductase (Homo sapiens) (UniProt P00374).
T1 sequence (whole entry): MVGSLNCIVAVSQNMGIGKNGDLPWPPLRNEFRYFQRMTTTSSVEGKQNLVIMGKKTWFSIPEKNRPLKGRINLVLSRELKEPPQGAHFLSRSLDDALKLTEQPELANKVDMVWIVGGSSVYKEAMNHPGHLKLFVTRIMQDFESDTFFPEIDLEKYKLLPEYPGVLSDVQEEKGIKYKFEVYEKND
Put plainly: Dissociation constant for binding to free human recombinant DHFR by fluorescence titration.

Data set [6] addresses T1, Dihydrofolate reductase (Homo sapiens). Put plainly: Inhibition of human recombinant DHFR at 100 uM. An outline of the steps: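 Recombinant human DHFR activity at 25 °C followed as drop in NADPH/DHF absorbance at 340 nm in Mes 0.025 M, sodium acetate 0.025 M, Tris 0.05 M, NaCl 0.1 M, pH 7.4, with 1 mM ascorbic acid; reaction started with enzyme; compounds at 100 μM; activity relative to no-compound control, mean of five experiments.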

The subject of data set [7] is SK-MEL-28. Put plainly: Antiproliferative activity against human SkMel28 cells after 6 days by MTT assay. In kind it is functional, cell-based. The settings on record: SK-MEL-28, 144 h. In a few lines: (§1)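 ATCC lines kept in medium with 10% FCS and antibiotics; plated at 1000 cells/well, grown to 50-60% confluence, then exposed for 6 days. Viability by MTT, formazan read at 570 nm; IC50 derived.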

The subject of data set [8] is Caco-2. Put plainly: Antiproliferative activity against human Caco-2 cells after 6 days by MTT assay. It is filed as functional, cell-based. The settings on record: Caco-2, 144 h. An outline of the steps: as §1
For data set [9], the system named is SK-MEL-28. Briefly: Growth inhibition of human SkMel28 cells at 20 uM after 6 days. In kind it is functional, cell-based.
The test system of data set [10] is SK-MEL-28. Put plainly: Down regulation of DHFR mRNA expression in human SkMel28 cells at 20 uM after 24 hrs. It is filed as functional, cell-based. In a few lines: (§2)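 SkMel-28 cells treated and mRNA quantified by SYBR Green real-time PCR (95 °C 15 min; 40-50 cycles 94 °C 30 s, 55 °C 30 s, 72 °C 1 min), triplicate reactions, at least two independent experiments; melting-curve specificity check; expression relative to normal human epidermal melanocytes.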

Data set [11] has as its system SK-MEL-28. Put plainly: Down regulation of thymidylate synthase mRNA expression in human SkMel28 cells at 20 uM after 24 hrs. It is filed as functional, cell-based. In a few lines: as §2
Data set [12] in a line: Antiproliferative activity against human H1264 cells after 6 days by MTT assay. In kind it is functional, cell-based. As to conditions: H1264, 144 h. In a few lines:
as §1

For the next data set, the system named is MCF7. Put plainly: Antiproliferative activity against human MCF7 cells after 6 days by MTT assay. It is filed as functional, cell-based. As to conditions: MCF7, 144 h. An outline of the steps:
as §1

Data set [13] relates to SK-MEL-28. Briefly: Down regulation of methyltetrahydrofolate reductase mRNA expression in human SkMel28 cells at 20 uM after 24 hrs. It is filed as functional, cell-based. In a few lines:
as §2

Active and inactive are the calls of the source. The calls are words filed in the database; no cut-off is given here.

For the compound VITAMIN E, the Activity in data set [1] stood at 1 mM.
With `O=C(O[C@@H]1Cc2c(O)cc(O)cc2O[C@@H]1c1cc(O)c(O)c(O)c1)c1cc(O)c(O)c(O)c1` [EPIGALOCATECHIN GALLATE], the outcome (in [2]; in the data set with Caco-2 [3]) was Active. Besides, the Activity in data set [1] worked out at 4.8 mM. Also, in data set [4], the half-life was less than 2 h. The Kd in [5] was 0.92 µM.
Regarding `Oc1cc(O)c2c(c1)O[C@H](c1ccc(O)c(O)c1)[C@H](O)C2`, in data set [6], the outcome was inactive.
Regarding `O=C(O[C@@H]1Cc2c(O)cc(O)cc2O[C@@H]1c1ccc(O)c(O)c1)c1cc(O)c(O)c(O)c1`, the result in the data set with Caco-2 [3] was Active. In data set [1], the Activity stood at 4.9 mM. Further, the Kd in [5] is 1.78 µM.
Take `COc1cc(C(=O)O[C@@H]2Cc3c(O)cc(O)cc3O[C@@H]2c2ccc(O)c(O)c2)cc(OC)c1OC`: the IC50 is 2.9 µM with SK-MEL-28 [7], 33 µM in the data set with Caco-2 [8], 18 µM in data set [12] and 80 µM with MCF7. Moreover, the result in the data set with Caco-2 [3], with SK-MEL-28 [9], with SK-MEL-28 [10], in the data set on SK-MEL-28 [11] and in the data set on SK-MEL-28 [13] was Active. Further, in data set [1], the Activity stood at 1.9 mM. In addition, in data set [5], the Kd stood at 2.1 µM.
As for `Oc1cc(O)c2c(c1)O[C@H](c1cc(O)c(O)c(O)c1)[C@H](O)C2`, in [6], the outcome was inactive. The result in data set [2] was Active.
